From PMC11293135 (Journal of Nanobiotechnology, 2024)
Counter-ions that a name gives are not always drawn.

Key:
4T1 tumor-bearing mice [1] = experiment: In vivo MR-T1 mapping imaging; design: species or system BALB/c mice; conditions: by 3 h post-injection, 1 mg/kg i.v., n = 3
Procedure, shortened: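 4T1 flank tumors were raised in female BALB/c mice (1.0 × 10^6 cells s.c.), n = 3 per group. The click group received azido-sugar 40 mg/kg i.p. once daily for 3 days; the other groups received PBS. Mice were then injected i.v. with 150 μL (1 mg/kg) of Gd probe or Gd-DOTA. T1 mapping was done before injection and at 1, 2, 3 and 4 h, and tumor 1/T1 values were quantified.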

4T1 tumor-bearing mice [2] = experiment: Treatment-related toxicity; assay type: in vivo, BALB/c mice; conditions: 5 mg/kg
Procedure, shortened: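 Female BALB/c mice bearing ~150 mm3 s.c. 4T1 tumors were split into 5 groups (n = 5). Click groups were pretreated with azido-sugar 40 mg/kg i.p. daily for 3 days; others received PBS. Treatments at 5 mg/kg i.v. were given every 7 days. Body weight was recorded every 2 days for 14 days. Major organs were fixed in 4% paraformaldehyde, paraffin-embedded, and H&E stained.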

DCs from TDLNs = experiment: DC maturation in TDLNs by flow cytometry; assay type: in vivo, BALB/c mice; conditions: mean ± SD, n = 5
Procedure, shortened: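 Female BALB/c mice (5–6 weeks) received 1.0 × 10^6 4T1 cells s.c. in the flank. Once tumors reached ~150 mm3, click groups got azido-sugar 40 mg/kg i.p. daily for 3 days and others got PBS. All groups then received 5 mg/kg i.v. every 7 days (n = 5). TDLNs were digested with collagenase IV (37 °C, 1 h) and strained at 70 μm. Mature DCs were gated CD40+CD80+MHC II+CCR7+. Mean ± SD reported.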

PD-L1 = conditions: DOX treatment; ref [41], [42]; cited from earlier work
HC11 cells = experiment: In vitro cytotoxicity, CCK-8 assay; assay type: cell-based, mouse; conditions: concentrations up to 50 μM, three days
Procedure, shortened: (§1)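 4T1 and HC11 cells were grown in RPMI-1640 with 10% FBS at 37 °C and 5% CO2. Cells were exposed to the azido-sugar test compound at 0–50 μM for 3 days. Viability was read by CCK-8.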

4T1 cells = experiment: In vitro cytotoxicity, CCK-8 assay; assay type: cell-based, murine; conditions: concentrations up to 50 μM, three days
Procedure, shortened: as §1

SMILES: O=C([O-])CN1CCN(CC(=O)[O-])CCN(CC(=O)[O-])CCN(CC(=O)[O-])CC1.[Gd+3] [Gd-DOTA]
- Tumor MR signal (4T1 tumor-bearing mice [1]): returned to baseline levels

SMILES: COc1cccc2c1C(=O)c1c(O)c3c(c(O)c1C2=O)C[C@@](O)(C(=O)CO)C[C@@H]3O[C@H]1C[C@H](N)[C@H](O)[C@H](C)O1 [DOX, Doxorubicin hydrochloride]
- Body weight change (4T1 tumor-bearing mice [2]; measured every two days for 14 days, n = 5): severe weight loss
- H&E analyses on major organs compared to PBS-treated mice (4T1 tumor-bearing mice [2]; end of antitumor study): substantial damage
- MHC-II expression in TDLNs (DCs from TDLNs): 45.04 ± 1.85%
- PD-L1 expression of 4T1 cells (PD-L1): elevation in PD-L1 expression

SMILES: CC(=O)OC[C@H]1OC(OC(C)=O)[C@@H](NC(=O)CN=[N+]=[N-])[C@@H](OC(C)=O)[C@@H]1OC(C)=O (stereo partly shown) [Ac4ManNAz, tetraacetyl-N-azidoacetylmannosamine]
- Cytotoxicity to HC11 cells (HC11 cells): no significant harm
- Cytotoxicity to 4T1 cells (4T1 cells): no significant harm
